Source: ChEMBL document CHEMBL5724801, “EUbOPEN Chemogenomics Library - Multiplex” (2024)
Several values for one entry are separate records, joined by “and”; a condition that tells them apart may be missing. Equal entries are not always repeated.

System: U2OS
Experiment: Multiplex assay against U2OS
Type: toxicity, cell-based
Conditions: human
How it was run: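 Phenotypes for tubulin, mitochondrial mass and membrane permeability are expressed as per cents of healthy-nucleus cells. Cells were stained live at seeding with Hoechst33342, BioTracker Green Microtubule Cytoskeleton Dye, MitoTracker Red and Annexin V Alexa Fluor 680, then imaged after compound addition on a CQ1 microscope at 37°C and 5% CO2. Machine-learning gating in CellPathfinder separated Hoechst high-intensity objects from normal cells, divided normal cells by nuclear state (healthy, pyknosed, fragmented) and divided pyknosed cells into mitotic or apoptotic.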

[1] = 12 h, 1 µM, compound concentration 1 uM
[2] = 12 h, 10 µM, compound concentration 10 uM
[3] = 24 h, 1 µM, compound concentration 1 uM
[4] = 24 h, 10 µM, compound concentration 10 uM
[5] = 48 h, 1 µM, compound concentration 1 uM
[6] = 48 h, 10 µM, compound concentration 10 uM

SMILES: c1ccc2nc(N3CCNCC3)ccc2c1 [QUIPAZINE]
- Population Apoptotic (%) [1]: 38.46% and 42.86%
- Population Fragmented Nuclei (%) [1]: 2.12% and 3.18%
- Population Healthy Nuclei (%) [1]: 85.61% and 83.44%
- Population Hoechst High Intensity Objects (%) [1]: 0%
- Population Membrane Permeable-Phenotype (%) [1]: 0.28% and 1.53%
- Population Mitotic Cells (%) [1]: 61.54% and 57.14%
- Population Normal (%) [1]: 100%
- Population Pyknosed Nuclei (%) [1]: 12.26% and 13.38%
- Population Tubulin-Different-Phenotype (%) [1]: 0.28% and 0%
- Total Cell Count [1]: 424 and 157
- Population Apoptotic (%) [2]: 41.67% and 21.05%
- Population Fragmented Nuclei (%) [2]: 2.14% and 2.94%
- Population Healthy Nuclei (%) [2]: 88.24% and 85.88%
- Population Hoechst High Intensity Objects (%) [2]: 0%
- Population Membrane Permeable-Phenotype (%) [2]: 2.12% and 2.05%
- Population Mitochondria Different-Phenotype (%) [2]: 0.61% and 9.59%
- Population Mitotic Cells (%) [2]: 58.33% and 78.95%
- Population Normal (%) [2]: 100%
- Population Pyknosed Nuclei (%) [2]: 9.63% and 11.18%
- Population Tubulin-Different-Phenotype (%) [2]: 1.21% and 0%
- Total Cell Count [2]: 374 and 170
- Population Apoptotic (%) [3]: 52.86% and 39.13%
- Population Fragmented Nuclei (%) [3]: 0.69% and 1.94%
- Population Healthy Nuclei (%) [3]: 87.26% and 86.89%
- Population Hoechst High Intensity Objects (%) [3]: 0.17% and 0%
- Population Membrane Permeable-Phenotype (%) [3]: 0.79% and 3.91%
- Population Mitochondria Different-Phenotype (%) [3]: 0.39% and 6.7%
- Population Mitotic Cells (%) [3]: 47.14% and 60.87%
- Population Normal (%) [3]: 99.83% and 100%
- Population Pyknosed Nuclei (%) [3]: 12.05% and 11.17%
- Population Tubulin-Different-Phenotype (%) [3]: 1.38% and 0%
- Total Cell Count [3]: 582 and 206
- Population Apoptotic (%) [4]: 40.82% and 48%
- Population Fragmented Nuclei (%) [4]: 0.76% and 0%
- Population Healthy Nuclei (%) [4]: 89.87% and 89.41%
- Population Hoechst High Intensity Objects (%) [4]: 0%
- Population Membrane Permeable-Phenotype (%) [4]: 1.06% and 3.32%
- Population Mitochondria Different-Phenotype (%) [4]: 0.43% and 6.16%
- Population Mitotic Cells (%) [4]: 59.18% and 52%
- Population Normal (%) [4]: 100%
- Population Pyknosed Nuclei (%) [4]: 9.37% and 10.59%
- Population Tubulin-Different-Phenotype (%) [4]: 1.28% and 0%
- Total Cell Count [4]: 523 and 236
- Population Apoptotic (%) [5]: 43.56% and 50%
- Population Fragmented Nuclei (%) [5]: 2.56% and 1.98%
- Population Healthy Nuclei (%) [5]: 88.55% and 87.25%
- Population Hoechst High Intensity Objects (%) [5]: 0%
- Population Membrane Permeable-Phenotype (%) [5]: 0.9% and 1.95%
- Population Mitochondria Different-Phenotype (%) [5]: 0.2% and 3.9%
- Population Mitotic Cells (%) [5]: 56.44% and 50%
- Population Normal (%) [5]: 100%
- Population Pyknosed Nuclei (%) [5]: 8.9% and 10.76%
- Population Tubulin-Different-Phenotype (%) [5]: 0.9% and 0.32%
- Population Apoptotic (%) [6]: 39.47% and 52.17%
- Population Fragmented Nuclei (%) [6]: 3.42% and 0.25%
- Population Healthy Nuclei (%) [6]: 89.16% and 94.06%
- Population Hoechst High Intensity Objects (%) [6]: 0% and 0.25%
- Population Membrane Permeable-Phenotype (%) [6]: 0.99% and 2.63%
- Population Mitochondria Different-Phenotype (%) [6]: 0.11% and 1.84%
- Population Mitotic Cells (%) [6]: 60.53% and 47.83%
- Population Normal (%) [6]: 100% and 99.75%
- Population Pyknosed Nuclei (%) [6]: 7.42% and 5.69%
- Population Tubulin-Different-Phenotype (%) [6]: 1.42% and 0.79%
- Total Cell Count [6]: 1024 and 405

SMILES: CCC(=O)N1CCN(c2ccc(-n3c(=O)ccc4cnc5ccc(-c6cnc7ccccc7c6)cc5c43)cc2C(F)(F)F)CC1 [TORIN1]
- Population Apoptotic (%) [2]: 68% and 76%
- Population Healthy Nuclei (%) [2]: 55% and 71%
- Population Hoechst High Intensity Objects (%) [2]: 1% and 3%
- Population Mitochondria Different-Phenotype (%) [2]: 7%
- Population Normal (%) [2]: 98% and 96%
- Population Tubulin-Different-Phenotype (%) [2]: 5% and 9%
- Total Cell Count [2]: 288 and 109
- Population Apoptotic (%) [4]: 77% and 73%
- Population Healthy Nuclei (%) [4]: 54% and 72%
- Population Hoechst High Intensity Objects (%) [4]: 1% and 2%
- Population Mitochondria Different-Phenotype (%) [4]: 9%
- Population Normal (%) [4]: 98% and 97%
- Population Tubulin-Different-Phenotype (%) [4]: 5% and 3%
- Total Cell Count [4]: 287 and 115
- Population Apoptotic (%) [6]: 78% and 82%
- Population Healthy Nuclei (%) [6]: 44%
- Population Hoechst High Intensity Objects (%) [6]: 7% and 2%
- Population Normal (%) [6]: 93% and 97%
- Population Tubulin-Different-Phenotype (%) [6]: 8% and 5%
- Total Cell Count [6]: 300 and 147

SMILES: CC(C)(C)c1ccc(S(=O)(=O)Nc2ccc(Cl)cc2C(=O)c2cc[n+]([O-])cc2)cc1 [VERCIRNON]
- Population Apoptotic (%) [1]: 77% and 100%
- Population Fragmented Nuclei (%) [1]: 28% and 15%
- Population Healthy Nuclei (%) [1]: 61% and 79%
- Population Hoechst High Intensity Objects (%) [1]: 1% and 0%
- Population Membrane Permeable-Phenotype (%) [1]: 8%
- Population Mitochondria Different-Phenotype (%) [1]: 5% and 4%
- Population Mitotic Cells (%) [1]: 22% and 0%
- Population Normal (%) [1]: 98% and 99%
- Population Pyknosed Nuclei (%) [1]: 10% and 5%
- Population Tubulin-Different-Phenotype (%) [1]: 4% and 3%
- Total Cell Count [1]: 307 and 156
- Population Apoptotic (%) [2]: 77% and 50%
- Population Fragmented Nuclei (%) [2]: 24% and 21%
- Population Healthy Nuclei (%) [2]: 68% and 77%
- Population Hoechst High Intensity Objects (%) [2]: 1% and 0%
- Population Mitochondria Different-Phenotype (%) [2]: 2%
- Population Mitotic Cells (%) [2]: 22% and 50%
- Population Normal (%) [2]: 98% and 99%
- Population Pyknosed Nuclei (%) [2]: 6% and 1%
- Total Cell Count [2]: 266 and 123
- Population Apoptotic (%) [3]: 89% and 92%
- Population Fragmented Nuclei (%) [3]: 25% and 18%
- Population Healthy Nuclei (%) [3]: 67% and 74%
- Population Hoechst High Intensity Objects (%) [3]: 1% and 0%
- Population Membrane Permeable-Phenotype (%) [3]: 8% and 2%
- Population Mitochondria Different-Phenotype (%) [3]: 5% and 4%
- Population Mitotic Cells (%) [3]: 10% and 7%
- Population Normal (%) [3]: 98% and 99%
- Population Pyknosed Nuclei (%) [3]: 7%
- Population Tubulin-Different-Phenotype (%) [3]: 4% and 2%
- Total Cell Count [3]: 357 and 183
- Population Apoptotic (%) [4]: 76% and 71%
- Population Fragmented Nuclei (%) [4]: 21% and 22%
- Population Healthy Nuclei (%) [4]: 72%
- Population Hoechst High Intensity Objects (%) [4]: 2% and 1%
- Population Mitochondria Different-Phenotype (%) [4]: 1%
- Population Mitotic Cells (%) [4]: 23% and 28%
- Population Normal (%) [4]: 97% and 98%
- Population Pyknosed Nuclei (%) [4]: 5% and 4%
- Total Cell Count [4]: 297 and 160
- Population Apoptotic (%) [5]: 82% and 84%
- Population Fragmented Nuclei (%) [5]: 19% and 15%
- Population Healthy Nuclei (%) [5]: 73% and 75%
- Population Hoechst High Intensity Objects (%) [5]: 3% and 4%
- Population Membrane Permeable-Phenotype (%) [5]: 5% and 7%
- Population Mitochondria Different-Phenotype (%) [5]: 3% and 2%
- Population Mitotic Cells (%) [5]: 17% and 15%
- Population Normal (%) [5]: 96% and 95%
- Population Pyknosed Nuclei (%) [5]: 6% and 9%
- Population Tubulin-Different-Phenotype (%) [5]: 4% and 2%
- Total Cell Count [5]: 515 and 296
- Population Apoptotic (%) [6]: 79% and 77%
- Population Fragmented Nuclei (%) [6]: 18% and 26%
- Population Healthy Nuclei (%) [6]: 75% and 65%
- Population Hoechst High Intensity Objects (%) [6]: 1% and 2%
- Population Membrane Permeable-Phenotype (%) [6]: 2% and 8%
- Population Mitochondria Different-Phenotype (%) [6]: 1% and 5%
- Population Mitotic Cells (%) [6]: 20% and 22%
- Population Normal (%) [6]: 98% and 97%
- Population Pyknosed Nuclei (%) [6]: 5% and 8%
- Population Tubulin-Different-Phenotype (%) [6]: 1% and 11%
- Total Cell Count [6]: 414 and 215
